In brackets after ≈: the same amount, converted by molar mass.
What was measured:
[1] = Neuroprotective activity in rat hippocampal neurons assessed as protection against ammonium acetate induced cell death after 5 hrs by propidium iodide staining based fluorimetric analysis; format: functional, Hippocampal neurone
Method in brief: (§1)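 Ammonium acetate (300 μM) used as toxin. Viability read by CFDA fluorescence, cell death by propidium iodide. Full efficacy defined as the fluorescence of neurons without toxin.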

[2] = Neuroprotective activity in rat hippocampal neurons assessed as protection against ethanol induced cell death by measuring neuronal viability after 5 hrs by carboxyfluorescein diacetate dye based fluorimetric analysis; format: functional, Hippocampal neurone
Method in brief: (§2)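 Ethanol (30 mM) used as toxin. Viability read by CFDA fluorescence, cell death by propidium iodide. Full efficacy defined as the fluorescence of neurons without toxin.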

[3] = Neuroprotective activity in rat hippocampal neurons assessed as protection against ammonium acetate induced cell death by measuring neuronal viability after 5 hrs by carboxyfluorescein diacetate dye based fluorimetric analysis; format: functional, Hippocampal neurone; method in brief: as §1
[4] = Neuroprotective activity in rat hippocampal neurons assessed as protection against ethanol induced cell death after 5 hrs by propidium iodide staining based fluorimetric analysis; format: functional, Hippocampal neurone; method in brief: as §2
[5] = target: T1, Cannabinoid receptor 1 (Homo sapiens, UniProt P21554); experiment: Displacement of [3H]CP 55940 from human CB1 receptor after 1 hr by liquid scintillation spectrometry
[6] = tested on: MDR1; experiment: Apparent permeability from apical to basolateral side in MDCK cells expressing MDR1; conditions: dog
[7] = target: Cannabinoid receptor 2 (Homo sapiens) (UniProt P34972); experiment: Displacement of [3H]WIN 55212-2 from human recombinant CB2 receptor expressed in CHO cell membranes at 10 uM after 120 mins by scintillation counting analysis
[8] = target: T1, Cannabinoid receptor 1; experiment: Displacement of [3H]CP 55940 from human recombinant CB1 receptor expressed in CHO cell membranes at 10 uM after 120 mins by scintillation counting analysis
[9] = Apparent permeability from apical to basolateral side in human Caco cells; conditions: Caco-2
[10] = tested on: MDR1; experiment: Efflux ratio of permeability from basolateral to apical over apical to basolateral side in MDCK cells expressing MDR1; conditions: dog
[11] = Toxicity in rat hippocampal neurons assessed as neuronal viability after 5 hrs by carboxyfluorescein diacetate dye based fluorimetric analysis; design: species or system Hippocampal neurone; conditions: read-out: TC50
[12] = Kinetic aqueous solubility of the compound at pH 7.4
[13] = Efflux ratio of permeability from basolateral to apical over apical to basolateral side in human Caco cells; conditions: Caco-2
[14] = in vitro; conditions: rat, rat hippocampal neurons
[15] = Rattus norvegicus, Hippocampal neurone, 5 h, read-out: EC50

Sequence of Cannabinoid receptor 2 (Homo sapiens) (P34972 whole entry): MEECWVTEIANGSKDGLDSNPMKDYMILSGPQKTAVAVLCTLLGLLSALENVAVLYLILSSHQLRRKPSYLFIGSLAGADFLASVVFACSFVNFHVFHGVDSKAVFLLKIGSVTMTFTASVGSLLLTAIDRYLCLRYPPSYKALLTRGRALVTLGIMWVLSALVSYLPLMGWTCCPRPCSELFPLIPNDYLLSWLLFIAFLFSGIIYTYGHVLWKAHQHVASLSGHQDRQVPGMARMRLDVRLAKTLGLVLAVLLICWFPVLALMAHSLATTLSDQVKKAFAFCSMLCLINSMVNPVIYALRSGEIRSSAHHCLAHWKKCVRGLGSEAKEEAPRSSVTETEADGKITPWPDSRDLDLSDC
T1 sequence (P21554 whole entry): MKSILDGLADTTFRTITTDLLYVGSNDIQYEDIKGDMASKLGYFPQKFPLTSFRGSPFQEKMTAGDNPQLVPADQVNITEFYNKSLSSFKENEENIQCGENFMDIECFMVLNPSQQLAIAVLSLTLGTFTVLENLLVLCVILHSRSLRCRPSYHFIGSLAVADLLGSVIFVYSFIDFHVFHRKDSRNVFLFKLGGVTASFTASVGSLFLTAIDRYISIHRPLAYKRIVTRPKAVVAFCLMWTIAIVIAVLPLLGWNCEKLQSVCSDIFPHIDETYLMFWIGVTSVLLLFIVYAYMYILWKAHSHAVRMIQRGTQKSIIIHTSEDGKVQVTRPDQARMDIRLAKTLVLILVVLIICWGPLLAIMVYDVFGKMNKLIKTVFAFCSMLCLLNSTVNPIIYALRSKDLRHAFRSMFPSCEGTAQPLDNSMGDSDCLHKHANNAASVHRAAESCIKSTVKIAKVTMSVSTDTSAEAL

Compound | EC50 [1, 15] [µM] | EC50 [2, 15] [µM] | EC50 [3, 15] [µM] | EC50 [4, 15] [µM] | other results
C=C(C)[C@@H]1CCC(C)=C[C@H]1c1c(O)cc(CCCCC(=O)O)cc1O | 30 | 10 | 4 | 7 | 
C=C(C)[C@@H]1CCC(C)=C[C@H]1c1c(O)cc(CCN2CCOCC2)cc1O | 20 | 5 | > 100 | 24 | 
CCCCCCC(C)(C)c1cc(O)c(C2CCCCC2)c(O)c1 |  |  |  |  | Ki [5]: 0.011 µM
C=C(C)[C@@H]1CCC(C)=C[C@H]1c1c(O)cc(CC2CN(C)C2)cc1O |  |  |  |  | EC50 ([1]; hippocampal neurone): ND(toxic); EC50 ([2]; hippocampal neurone): ND(toxic); EC50 ([3]; hippocampal neurone): ND(toxic); EC50 ([4]; hippocampal neurone): ND(toxic)
C=C(C)[C@@H]1CCC(C)=C[C@H]1c1c(O)cc(CCn2nccn2)cc1O | > 100 | > 100 | > 100 | > 100 | 
C=C(C)[C@@H]1CCC(C)=C[C@H]1c1c(O)cc(CC2CN(C(C)=O)C2)cc1O | 0.04 | 0.08 | 0.04 | 0.05 | Papp A→B [6]: 35 ×10⁻⁶ cm/s; inhibition [7]: 56%; inhibition [8]: 13%; Papp A→B [9]: 49 ×10⁻⁶ cm/s; efflux ratio [10]: 1.02; CC50 at 5 h [11]: 300 µM; solubility kinetic [12]: 87 µM (≈ 30.9 µg/mL); efflux ratio [13]: 0.53; selectivity ratio at 5 h [14]: 7500
C=C(C)[C@@H]1CCC(C)=C[C@H]1c1c(O)cc(CC(=O)N2CCOCC2)cc1O | > 100 | > 100 | > 100 | > 100 | 
C=C(C)[C@@H]1CCC(C)=C[C@H]1c1c(O)cc(CC2CN(C(=O)OCC)C2)cc1O | 0.05 | 0.03 | 0.11 | 0.02 | Papp A→B [6]: 11 ×10⁻⁶ cm/s; inhibition [7]: 37%; inhibition [8]: 19%; Papp A→B [9]: 22 ×10⁻⁶ cm/s; efflux ratio [10]: 0.97; CC50 at 5 h [11]: > 100 µM; solubility kinetic [12]: 16.6 µM (≈ 6.4 µg/mL); efflux ratio [13]: 0.5; selectivity ratio at 5 h [14]: 900
C=C(C)[C@@H]1CCC(C)=C[C@H]1c1c(O)cc(O)cc1CC1CN(C(C)=O)C1 | > 100 | > 100 | > 100 | > 100 | 
C=C(C)[C@@H]1CCC(C)=C[C@H]1c1c(O)cc(CCn2ccnn2)cc1O | 1 | 5 | 3 | 2 | inhibition [7]: 1%; inhibition [8]: 6%; CC50 at 5 h [11]: > 100 µM
C=C(C)[C@@H]1CCC(C)=C[C@H]1c1c(O)cc(CCCCCO)cc1O | > 100 | 54 | > 100 | > 100 | 
C=C(C)[C@@H]1CCC(C)=C[C@H]1c1c(O)cc(CCNC(C)=O)cc1O | > 100 | 30 | > 100 | 17 | 
C=C(C)[C@@H]1CCC(C)=C[C@H]1c1c(O)cc(CCCCC)cc1O [CANNABIDIOL] | 4 | 1 | 2 | 3 | Papp A→B [6]: < 2.23 ×10⁻⁶ cm/s; Papp A→B [9]: < 1.5 ×10⁻⁶ cm/s; CC50 at 5 h [11]: 33 µM; solubility kinetic [12]: 17 µM (≈ 5.35 µg/mL)
C=C(C)[C@@H]1CCC(C)=C[C@H]1c1c(O)cc(CCOCC)cc1O | 0.2 | 0.3 | 36 | 3 | 
C=C(C)[C@@H]1CCC(C)=C[C@H]1c1c(O)cc(CC2COC2)cc1O | 20 | 18 | 35 | 10 | 

From ChEMBL document CHEMBL3808335, “Discovery of KLS-13019, a Cannabidiol-Derived Neuroprotective Agent, with Improved Potency, Safety, and Permeability” (ACS Med Chem Lett, 2016)
